Laboratory results published in ChEMBL document CHEMBL1649128, “SC29EK, a peptide fusion inhibitor with enhanced alpha-helicity, inhibits replication of human immunodeficiency virus type 1 mutants resistant to enfuvirtide” (Antimicrob Agents Chemother, 2009).
The source made the active and inactive calls. The calls are words filed in the database; no cut-off is given here. Non-standard residues stand in square brackets, D forms with d. Nle = CCCC[C@H](N)C(=O)O

Tests used:
[1] = system: Human immunodeficiency virus 1; assay: (§1) Antiviral activity against enfuvirtide-resistant Human immunodeficiency virus 1 NL4-3 harboring gp41 D36G/I37K/N126K/L204I mutation and 5-amino-acid deletion in the V4 region of gp120 protein by MAGI assay using human HeLa Cd4/LTR-beta-galactosidase cells by MAGI assay; format: functional, organism-based
[2] = system: Human immunodeficiency virus 1; assay: Antiviral activity against enfuvirtide-resistant Human immunodeficiency virus 1 NL4-3 harboring gp41 D36G/V38A mutation by MAGI assay using human HeLa Cd4/LTR-beta-galactosidase cells relative to HIV1 NL4-3 gp41 D36G mutant; format: functional
[3] = system: Human immunodeficiency virus 1; assay: as §1, with “cells relative to HIV1 NL4-3 gp41 D36G mutant” for “cells”; format: functional
[4] = system: Human immunodeficiency virus 1; assay: Antiviral activity against enfuvirtide-resistant Human immunodeficiency virus 1 NL4-3 harboring gp41 D36G mutation by MAGI assay using human HeLa Cd4/LTR-beta-galactosidase cells; format: functional, organism-based
[5] = system: Human immunodeficiency virus 1; assay: Antiviral activity against enfuvirtide-resistant Human immunodeficiency virus 1 NL4-3 by MAGI assay using human HeLa Cd4/LTR-beta-galactosidase cells in presence fresh human serum after 2 hrs; format: functional, organism-based
[6] = system: Human immunodeficiency virus 1; assay: Antiviral activity against Human immunodeficiency virus 1 NL4-3 assessed as decrease in EC50 by MAGI assay relative to ddC; format: functional, organism-based
Procedure, shortened: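 HeLa CD4/LTR-β-galactosidase (MAGI) cells were seeded at 10^4/well and infected next day with HIV-1 NL4-3 (60 MAGI U/well). They were cultured 48 h with serial drug dilutions in medium containing 5, 10, 20 or 50% FCS, with ddC as the reverse transcriptase inhibitor reference. X-gal-stained blue cells were counted. EC50 is the concentration giving 50% inhibition, determined three times independently.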

[7] = system: Human immunodeficiency virus 1; assay: Antiviral activity against enfuvirtide-resistant Human immunodeficiency virus 1 NL4-3 harboring gp41 D36G/N43D mutation by MAGI assay using human HeLa Cd4/LTR-beta-galactosidase cells relative to HIV1 NL4-3 gp41 D36G mutant; format: functional
[8] = system: Human immunodeficiency virus 1; assay: Antiviral activity against enfuvirtide-resistant Human immunodeficiency virus 1 NL4-3 harboring gp41 D36G/N126K mutation by MAGI assay using human HeLa Cd4/LTR-beta-galactosidase cells relative to HIV1 NL4-3 gp41 D36G mutant; format: functional
[9] = system: Human immunodeficiency virus 1; assay: Antiviral activity against enfuvirtide-resistant Human immunodeficiency virus 1 NL4-3 by MAGI assay using human HeLa Cd4/LTR-beta-galactosidase cells relative to HIV1 NL4-3 gp41 D36G mutant; format: functional
[10] = system: Human immunodeficiency virus 1; assay: Antiviral activity against enfuvirtide-resistant Human immunodeficiency virus 1 NL4-3 harboring gp41 D36G/V38A mutation by MAGI assay using human HeLa Cd4/LTR-beta-galactosidase cells; format: functional, organism-based
[11] = system: Human immunodeficiency virus 1; assay: Antiviral activity against enfuvirtide-resistant Human immunodeficiency virus 1 NL4-3 harboring gp41 D36G/N43D mutation by MAGI assay using human HeLa Cd4/LTR-beta-galactosidase cells; format: functional, organism-based
[12] = system: Human immunodeficiency virus 1; assay: Antiviral activity against enfuvirtide-resistant Human immunodeficiency virus 1 NL4-3 harboring gp41 D36G/N126K mutation by MAGI assay using human HeLa Cd4/LTR-beta-galactosidase cells; format: functional, organism-based
[13] = system: Human immunodeficiency virus 1; assay: Antiviral activity against enfuvirtide-resistant Human immunodeficiency virus 1 NL4-3 by MAGI assay using human HeLa Cd4/LTR-beta-galactosidase cells in presence of 5 to 50% fetal calf serum; format: functional, organism-based
Procedure, shortened: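 MAGI assay against HIV-1 NL4-3 run with FCS at 5, 10, 20 or 50% in the medium. HeLa CD4/LTR-β-galactosidase cells were inoculated at 60 MAGI U/well, cultured 48 h with drug, and X-gal-stained blue cells counted. Each EC50 was determined three times independently, with Student's t test.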

[14] = system: Human immunodeficiency virus 1; assay: Antiviral activity against enfuvirtide-resistant Human immunodeficiency virus 1 NL4-3 harboring gp41 D36G/N43D/S138A mutation by MAGI assay using human HeLa Cd4/LTR-beta-galactosidase cells relative to HIV1 NL4-3 gp41 D36G mutant; format: functional
[15] = system: Human immunodeficiency virus 1; assay: Antiviral activity against enfuvirtide-resistant Human immunodeficiency virus 1 NL4-3 by MAGI assay using human HeLa Cd4/LTR-beta-galactosidase cells; format: functional, organism-based; settings: Human immunodeficiency virus 1, NL4-3, HeLa
[16] = system: Human immunodeficiency virus 1; assay: Antiviral activity against enfuvirtide-resistant Human immunodeficiency virus 1 NL4-3 harboring gp41 D36G/N43D/S138A mutation by MAGI assay using human HeLa Cd4/LTR-beta-galactosidase cells; format: functional, organism-based

Row | Molecule | EC50 [1] [µM] | Ratio EC50 [2] | Ratio EC50 [3] | EC50 [4] [µM] | inhibition [5] | inhibition [6] | Ratio EC50 [7] | Ratio EC50 [8] | Ratio EC50 [9] | EC50 [10] [µM] | EC50 [11] [µM] | EC50 [12] [µM] | inhibition [13] | Ratio EC50 [14] | EC50 [15] [µM] | EC50 [16] [µM]
1 | enfuvirtide | 0.39 | 9.6 | 163 | 0.0024 | Active | inactive | 20 | 1.4 | 6.3 | 0.023 | 0.049 | 0.0034 | inactive | 35 | 0.015 | 0.084
2 | H-WEEWDKKIEEYTKKIEELIKKS-OH | 0.252 | 0.4 | 0.4 | 0.686 | – | – | 0.2 | >1.5 | 0.3 | 0.289 | 0.114 | > 1 | – | >1.5 | 0.217 | > 1
3 | H-WEEWDKKIEEYTKKIEELIKKSEEQQKKN-OH | 0.05 | 1.6 | 26 | 0.0019 | Active | – | 2.2 | 1.4 | 1.3 | 0.003 | 0.0041 | 0.0027 | Active | 1.8 | 0.0024 | 0.0034
4 | H-W[Nle]EWDRKIEEYTKKIEELIKKSQEQQEKNEKELKREREREG-OH | 0.003 | 0.9 | 1.3 | 0.0024 | – | – | 0.7 | 5 | 0.7 | 0.0022 | 0.0016 | 0.012 | Active | 0.6 | 0.0016 | 0.0015
5 | CC[C@H](C)[C@H](NC(=O)[C@H](CC(C)C)NC(=O)[C@H](CO)NC(=O)[C@H](Cc1cnc[nH]1)NC(=O)[C@@H](NC(=O)[C@H](CC(C)C)NC(=O)[C@H](CO)NC(=O)[C@@H](NC(=O)[C@H](Cc1ccc(O)cc1)NC(=O)[C@H](CC(N)=O)NC(=O)[C@H](CC(N)=O)NC(=O)[C@@H](NC(=O)[C@H](CCC(=O)O)NC(=O)[C@H](CCCNC(=N)N)NC(=O)[C@H](CC(=O)O)NC(=O)[C@H](Cc1c[nH]c2ccccc12)NC(=O)[C@H](CCC(=O)O)NC(=O)[C@@H](CCS)NC(=O)[C@@H](N)Cc1c[nH]c2ccccc12)[C@@H](C)CC)[C@@H](C)O)[C@@H](C)CC)C(=O)N[C@@H](CCC(=O)O)C(=O)N[C@@H](CCC(=O)O)C(=O)N[C@@H](CO)C(=O)N[C@@H](CCC(N)=O)C(=O)N[C@@H](CC(N)=O)C(=O)N[C@@H](CCC(N)=O)C(=O)N[C@@H](CCC(N)=O)C(=O)N[C@@H](CCC(=O)O)C(=O)N[C@@H](CCCCN)C(=O)N[C@@H](CC(N)=O)C(=O)N[C@@H](CCC(N)=O)C(=O)N[C@@H](CCC(=O)O)C(=O)N[C@@H](CC(C)C)C(=O)N[C@@H](CC(C)C)C(=O)O | > 1 | 9.7 | >19 | 0.052 | – | – | >19 | 3.7 | 4.7 | 0.504 | > 1 | 0.192 | – | >19 | 0.245 | > 1
